The values that follow come from ChEMBL document CHEMBL1140074, “Aminoacyl-anthraquinone conjugates as telomerase inhibitors: synthesis, biophysical and biological evaluation” (J Med Chem, 2008).

The species named for test [1] is Homo sapiens. Nature of the test: Binding affinity to human telomeric DNA sequence assessed as stabilization of G-quadruplex at 10 uM by thermal denaturation. Summed up: (§1)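 Fluorescence melting in a LightCycler of 0.25 µM telomeric oligonucleotide HTS (5'-FAM, 3'-methyl red) in LiP buffer (10 mM LiOH, 50 mM KCl, pH 7.4 with H3PO4). Samples were denatured at 95 °C for 5 min, then cooled and reheated at 0.5 °C/min in 1 °C steps with 2 min equilibration per step. Excitation 488 nm, emission 520 nm. ΔTm was taken relative to ligand-free DNA.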

For the next test, the system named is HeLa. Nature of the test: Cytotoxicity against human HeLa cells expressing telomerase after 96 hrs by MTT assay. In kind it is functional, cell-based. Summed up:
(§2)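 Cells grown in DMEM with 10% heat-inactivated FCS, penicillin/streptomycin, 37 °C, 5% CO2. Plated at 10000 cells/well and left overnight, then exposed to eight serial dilutions in triplicate for 96 h. MTT added to 0.8 mg/mL final for 2 h, formazan dissolved in DMSO, absorbance read at 540 nm. IC50 from sigmoidal dose-response fits.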

Test [2] concerns the target Telomerase reverse transcriptase (Homo sapiens, UniProt O14746). Nature of the test: Inhibition of telomerase in human JR8 cells by TRAP assay. In kind it is cell-based. Summed up: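 Telomerase source was a CHAPS lysate of exponentially growing JR8 cells (500 ng protein per reaction). Elongation 30 min at 30 °C, then 30 PCR cycles. Products run on 10% PAGE with phosphorimager read-out, in triplicate. Drug levels kept below those inhibiting Taq.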

The species entered for test [3] is Homo sapiens. Nature of the test: Binding affinity to human telomeric DNA sequence assessed as stabilization of G-quadruplex at 1 uM by thermal denaturation. Summed up:
as §1

Test [4] has as its target DNA polymerase I, thermostable (Thermus aquaticus, UniProt P19821). The test is described as follows: Inhibition of Taq polymerase. In short, it runs like this: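 PCR with 2.5 ng pBR322 template and primers Tup/Tdown (0.5 µM) amplifying plasmid bases 906-1064. Compounds tested from 20 nM to 40 µM. Run 25 cycles of 94 °C, 65 °C and 72 °C (30 s each). Products resolved on 2% agarose in TBE and stained with ethidium bromide.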

The nature of test [5]: Cytotoxicity against human 293T cells expressing telomerase after 96 hrs by MTT assay. It counts as cell-based. The following applies: HEK-293T. Summed up: as §2
Background: Tetrazolium dyes change colour on reduction, which living cells bring about.

As usually defined, the ΔTm is the shift of the melting midpoint relative to a reference. In general, IC50 refers to the point on the concentration scale where inhibition reaches its midpoint. Low readings indicate greater potency, high ones weaker potency. As usually defined, the EC50 is the concentration giving half of the maximal effect. Low readings indicate greater potency, high ones weaker potency.

DNA polymerase I, thermostable, sequence (P19821 whole entry): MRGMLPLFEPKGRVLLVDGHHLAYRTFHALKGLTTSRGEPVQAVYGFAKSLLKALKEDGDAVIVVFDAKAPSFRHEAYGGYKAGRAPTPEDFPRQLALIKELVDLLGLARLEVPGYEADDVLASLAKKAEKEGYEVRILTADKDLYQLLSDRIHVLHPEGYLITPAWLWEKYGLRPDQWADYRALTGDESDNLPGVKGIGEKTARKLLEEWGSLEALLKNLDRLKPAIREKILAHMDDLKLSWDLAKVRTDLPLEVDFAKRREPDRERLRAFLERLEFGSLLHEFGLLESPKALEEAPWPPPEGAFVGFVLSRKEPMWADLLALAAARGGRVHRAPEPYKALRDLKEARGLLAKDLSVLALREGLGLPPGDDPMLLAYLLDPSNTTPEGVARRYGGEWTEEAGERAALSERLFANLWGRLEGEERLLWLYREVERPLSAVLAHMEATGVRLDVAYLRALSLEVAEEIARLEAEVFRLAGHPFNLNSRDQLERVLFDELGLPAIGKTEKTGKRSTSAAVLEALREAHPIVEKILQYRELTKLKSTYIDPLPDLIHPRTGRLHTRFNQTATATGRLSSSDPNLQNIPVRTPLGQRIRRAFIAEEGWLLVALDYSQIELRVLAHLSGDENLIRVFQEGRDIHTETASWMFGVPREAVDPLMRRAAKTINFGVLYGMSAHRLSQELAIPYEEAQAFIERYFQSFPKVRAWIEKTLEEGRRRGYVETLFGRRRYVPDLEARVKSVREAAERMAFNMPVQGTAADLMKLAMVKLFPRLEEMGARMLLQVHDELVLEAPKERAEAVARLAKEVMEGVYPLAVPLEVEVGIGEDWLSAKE
Telomerase reverse transcriptase, sequence (O14746 whole entry): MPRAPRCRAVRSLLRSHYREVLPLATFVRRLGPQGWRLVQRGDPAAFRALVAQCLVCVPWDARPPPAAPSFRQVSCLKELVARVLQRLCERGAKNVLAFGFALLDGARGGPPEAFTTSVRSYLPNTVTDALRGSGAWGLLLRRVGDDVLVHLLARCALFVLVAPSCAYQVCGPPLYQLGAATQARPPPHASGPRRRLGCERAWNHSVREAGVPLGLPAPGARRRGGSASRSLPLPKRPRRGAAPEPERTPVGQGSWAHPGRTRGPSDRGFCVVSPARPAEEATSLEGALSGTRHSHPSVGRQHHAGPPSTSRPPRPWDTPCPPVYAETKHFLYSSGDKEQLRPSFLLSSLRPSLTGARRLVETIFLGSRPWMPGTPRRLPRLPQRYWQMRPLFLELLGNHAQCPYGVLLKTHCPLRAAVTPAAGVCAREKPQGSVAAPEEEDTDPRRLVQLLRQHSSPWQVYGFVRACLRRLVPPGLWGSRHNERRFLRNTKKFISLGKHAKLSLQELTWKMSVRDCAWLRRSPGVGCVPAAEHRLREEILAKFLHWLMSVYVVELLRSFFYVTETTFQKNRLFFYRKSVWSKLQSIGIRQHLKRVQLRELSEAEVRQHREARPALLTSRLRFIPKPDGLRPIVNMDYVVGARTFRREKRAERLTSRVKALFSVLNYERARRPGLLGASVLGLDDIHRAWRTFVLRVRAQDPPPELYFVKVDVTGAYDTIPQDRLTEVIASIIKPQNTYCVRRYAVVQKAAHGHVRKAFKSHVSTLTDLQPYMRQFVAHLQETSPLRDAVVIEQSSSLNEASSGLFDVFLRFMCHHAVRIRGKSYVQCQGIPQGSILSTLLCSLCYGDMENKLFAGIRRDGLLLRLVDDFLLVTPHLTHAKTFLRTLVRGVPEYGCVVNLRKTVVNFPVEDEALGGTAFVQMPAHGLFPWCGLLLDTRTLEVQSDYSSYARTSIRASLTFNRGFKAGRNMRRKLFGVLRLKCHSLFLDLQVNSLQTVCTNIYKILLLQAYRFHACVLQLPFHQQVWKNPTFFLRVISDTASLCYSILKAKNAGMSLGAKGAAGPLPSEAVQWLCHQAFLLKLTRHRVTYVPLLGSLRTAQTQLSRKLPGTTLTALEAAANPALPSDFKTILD

Consider `NCCC(=O)Nc1ccc2c(c1)C(=O)c1ccc(NC(=O)CCN)cc1C2=O`, for which the ΔTm in the test listed under Homo sapiens [1] is 18.1 °C; in the test listed under Homo sapiens [3] it was 9.1 °C. For the same compound, the IC50 (with HeLa; in test [5]) was over 100 µM in each case. Further, the values for the EC50 in test [2] and in test [4] were 1.25 µM and over 40 µM, respectively.
Regarding `CC[C@H](C)[C@H](N)C(=O)NCC(=O)Nc1ccc2c(c1)C(=O)c1ccc(NC(=O)CNC(=O)[C@@H](N)[C@@H](C)CC)cc1C2=O`, the results for the ΔTm in the test filed under Homo sapiens [1] and in the test filed under Homo sapiens [3] were 4.3 °C and 0.8 °C, respectively. The results for the IC50 (in the test on HeLa; in test [5]) were 18 µM and 42 µM, respectively. For the same compound, the EC50 in test [2] was 25 µM; in test [4], over 40 µM.
On to `NCCCC[C@H](N)C(=O)NCCC(=O)Nc1ccc2c(c1)C(=O)c1cc(NC(=O)CCNC(=O)[C@@H](N)CCCCN)ccc1C2=O`, for which the ΔTm came to 17 °C in the test listed under Homo sapiens [1] and 3 °C in the test filed under Homo sapiens [3]. For the same compound, the IC50 (in the test on HeLa; in test [5]) was over 100 µM in each case. Moreover, the results for the EC50 in test [2] and in test [4] were 1.5 µM and 2.5 µM, respectively.
